In article PMC6373376 (Clinical Pharmacokinetics, 2018):
Like-named read-outs stand apart in the source and are kept apart here.

Key:
[1] = Study A: safety/tolerability; type: in vivo, human
How it was run: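 Healthy adults; open-label, two-period, single-sequence design. Period 1: single oral 4 mg test compound on day 1. Period 2: azole CYP2C9 inhibitor 200 mg twice on day 1, then 200 mg once daily days 2–19, with 4 mg test compound on day 3. Washout 14–21 days. Safety covered all AEs and SAEs, physical exams, vital signs, ECG and lab tests, in everyone given at least one dose.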

CYP3A4 = details: cited from earlier work
[2] = type: in vivo, human; details: for Tlag / Tmax: median (range)
CYP2C9 = details: cited from earlier work
[3] = same dosing regimen, ref unpublished data; cited from earlier work
[4] = cited from earlier work
[5] = cited from earlier work; remark: listed apart in the source
[6] = Study B: safety/tolerability; type: in vivo, human
How it was run: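 Healthy subjects genotyped for CYP2C9. Part 1: single oral 0.25 mg test compound to *1/*1 (n = 12), *2/*3 (n = 6) and *3/*3 (n = 6), then 42-day washout. Part 2: poor metabolisers only, 0.25 mg on days 1–2 and 0.5 mg on day 3. Safety covered all AEs and SAEs, cardiac monitoring, haematology, blood chemistry and urinalysis, in all dosed subjects.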

[7] = type: in vivo, human
[8] = type: in vivo, human; details: for T½ / Tlag / AUC(0-t) / AUC(0-inf) / Cmax / Tmax / half-life / Vd/F: Study B part 1, siponimod 0.25 mg single dose; for AUC / AUC(0-t) / AUC(0-inf) / Cmax / Tmax / half-life / Vd/F: human, plasma, oral, 0.25 mg; for AUC: AUC24, Study B part 1, siponimod 0.25 mg single dose; for AUC(0-t): AUClast; for half-life: T½; for Vd/F: VZ/F
[9] = cited from earlier work; remark: listed apart in the source
[10] = CYP2C9*1/*1, geometric mean (CV%)
[11] = CYP2C9*2/*3, geometric mean (CV%)
[12] = CYP2C9*3/*3, geometric mean (CV%)
[13] = single-ascending dose 0.1–75 mg

Question: Which “Deaths or SAEs” value ([1]; Study A) does the source give for `CCc1cc(/C(C)=N/OCc2ccc(C3CCCCC3)c(C(F)(F)F)c2)ccc1CN1CC(C(=O)O)C1` [Siponimod] here?
Answer: No deaths or SAEs were reported

Question: What about the “Subjects who experienced AEs” value ([1]; Study A period 1, siponimod 4 mg alone) of the same compound?
Answer: 79%

Question: What about the “Subjects who experienced AEs” value ([1]; Study A period 2, siponimod + fluconazole) of the same compound?
Answer: 73%

Question: And the “Contribution of CYP3A4 to metabolism (formation of M5)” value (CYP3A4)?
Answer: 18.5%

Question: And the “Increase in Cmax in the presence of fluconazole” value ([2]; Study A)?
Answer: 10%

Question: What about the Tlag ([2]; Study A, siponimod 4 mg + steady-state fluconazole) of the same compound?
Answer: 0 (0–0) h

Question: What about the CL/F ([2]; Study A, siponimod 4 mg alone, geometric mean (CV%)) of the same compound?
Answer: 3.6 L/h

Question: And the Tlag ([2]; Study A, siponimod 4 mg alone)?
Answer: 0.25 (0–0.5) h

Question: And the Tmax ([2]; Study A, siponimod 4 mg alone)?
Answer: 4.0 (2.0–8.1) h

Question: What about the AUC(0-inf) ([2]; human, plasma, oral, 4 mg) of the same compound?
Answer: 1120 ng·h/mL

Question: And the Cmax ([2]; human, plasma, oral, 4 mg)?
Answer: 31.2 ng/mL

Question: What about the Vd/F ([2]; human, plasma, oral, 4 mg) of the same compound?
Answer: 210 L

Question: And the Tmax ([2]; human, plasma, oral, 4 mg, Tmax, Study A, siponimod 4 mg alone)?
Answer: ~4 h

Question: And the AUC(0-t) ([2]; human, plasma, po, 4 mg)?
Answer: 1110 ng·h/mL

Question: And the “Contribution of CYP2C9 to metabolism (formation of M5)” value (CYP2C9)?
Answer: 79.2%

Question: What about the “Contribution of the CYP2C9 pathway to total metabolic clearance (fm)” value (CYP2C9; determined in vitro) of the same compound?
Answer: 79%

Question: And the “Tmax observed in historical data” value [3]?
Answer: 1.35 h

Question: And the “Tolerability of multiple doses” value ([4]; doses up to 20 mg daily for 28 days)?
Answer: well tolerated

Question: And the “Time to steady-state of plasma siponimod” value ([4]; multiple-ascending dose 0.3–20 mg, 28 days, 48 healthy subjects)?
Answer: approximately 6 days

Question: What about the “Effective elimination half-life (T½)” value ([4]; multiple-ascending dose 0.3–20 mg, range) of the same compound?
Answer: 22 to 38 h

Question: What about the “Predicted increase in siponimod AUC in the presence of fluconazole” value ([5]; SimCYP simulation) of the same compound?
Answer: two to three

Question: And the “First-pass effect estimated by SimCYP” value ([5]; ref unpublished data)?
Answer: ~5 % of the administered dose

Question: What about the “Deaths or SAEs” value ([6]; Study B) of the same compound?
Answer: No deaths or SAEs were reported

Question: And the “Subjects reporting at least one AE” value ([6]; Study B part 2, 12 subjects)?
Answer: 25%

Question: And the “Headache (most prevalent AE) incidence” value ([6]; Study B, in both parts)?
Answer: 8.3%

Question: And the “AUC24 on day 3 higher versus the dose titration study data” value ([7]; Study B part 2, CYP2C9*2/*3, comparison with ref 15)?
Answer: 1.4 fold

Question: And the “AUC24 on day 3 higher versus the dose titration study data” value ([7]; Study B part 2, CYP2C9*3/*3, comparison with ref 15)?
Answer: 1.7 fold

Question: What about the Tmax ([7]; human, plasma, po, 0.5 mg) of the same compound?
Answer: 6 h

Question: What about the AUC ([7]; human, plasma, po, 0.5 mg, AUC24, Study B part 2, day 3, CYP2C9*2/*3, mean) of the same compound?
Answer: 125 ng·h/mL

Question: And the AUC ([7]; human, plasma, po, 0.5 mg, AUC24, Study B part 2, day 3, CYP2C9*3/*3, mean)?
Answer: 148 ng·h/mL

Question: What about the T½ [8, 10] of the same compound?
Answer: 28.1 (18.5) h

Question: And the Tlag ([8]; CYP2C9*1/*1, median (range))?
Answer: 0.25 (0.00–0.50) h

Question: What about the T½ [8, 11] of the same compound?
Answer: 50.9 (31.7) h

Question: And the Tlag ([8]; CYP2C9*2/*3, median (range))?
Answer: 0.25 (0.00–0.50) h

Question: What about the Tlag ([8]; CYP2C9*3/*3, median (range)) of the same compound?
Answer: 0.50 (0.00–0.50) h

Question: And the AUC [8, 10]?
Answer: 31.6 ng·h/mL

Question: What about the AUC [8, 11] of the same compound?
Answer: 44.7 ng·h/mL

Question: What about the AUC [8, 12] of the same compound?
Answer: 42.7 ng·h/mL

Question: What about the AUC(0-t) [8, 10] of the same compound?
Answer: 68.6 ng·h/mL

Question: And the AUC(0-t) [8, 11]?
Answer: 140 ng·h/mL

Question: And the AUC(0-t) [8, 12]?
Answer: 266 ng·h/mL

Question: What about the AUC(0-inf) [8, 10] of the same compound?
Answer: 70.5 ng·h/mL

Question: What about the AUC(0-inf) [8, 11] of the same compound?
Answer: 144 ng·h/mL

Question: What about the AUC(0-inf) [8, 12] of the same compound?
Answer: 271 ng·h/mL

Question: And the Cmax [8, 11]?
Answer: 2.45 ng/mL

Question: And the Cmax [8, 12]?
Answer: 2.35 ng/mL

Question: What about the Tmax ([8]; CYP2C9*1/*1, median (range)) of the same compound?
Answer: 4 h

Question: And the Tmax ([8]; CYP2C9*2/*3, median (range))?
Answer: 5 h

Question: And the Tmax ([8]; CYP2C9*3/*3, median (range))?
Answer: 4 h

Question: And the half-life [8, 11]?
Answer: 51 h

Question: And the half-life [8, 12]?
Answer: 126 h

Question: What about the Vd/F [8, 10] of the same compound?
Answer: 144 L

Question: And the Vd/F [8, 11]?
Answer: 127 L

Question: And the Vd/F [8, 12]?
Answer: 167 L

Question: What about the “Single-dose maximum tolerated dose (MTD)” value ([9]; healthy subjects, single-ascending dose range study, ref unpublished data) of the same compound?
Answer: 25 mg

Question: What about the “Earliest time measurable in plasma postdose” value ([9]; single-ascending dose 0.1–75 mg, 98 healthy subjects) of the same compound?
Answer: 0.25 h

Question: What about the “Time at which Cmax was reached postdose” value [9, 13] of the same compound?
Answer: 3 to 8 h

Question: And the “Time at which Cmax was reached, minimum–maximum” value [9, 13]?
Answer: 0.25 to 24 h

Question: And the “T½, mean range” value ([9]; single-ascending dose study, ref unpublished data)?
Answer: 27 to 57 h
